Tests used:
[1] = Cytotoxicity against human MRC5 SV2 cells assessed as reduction in cell viability measured after 72 hrs by resazurin dye based fluorimetric analysis
Trypanosoma brucei [2] = assay: Antitrypanosomal activity against suramin sensitive Trypanosoma brucei Squib427 trypomastigotes assessed as reduction in parasitic cell viability measured after 72 hrs by resazurin dye based fluorimetric analysis; format: functional, organism-based; conditions: Squib427, 72 h
Method in brief: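 Suramin-sensitive Squib-427 trypomastigotes cultured in HMI-9 with 10% heat-inactivated FCS at 37 °C, 5% CO2. About 1.5 × 10^4 parasites per well, five concentrations (64, 16, 4, 1, 0.25 μM), DMSO ≤0.5%, 72 h at 37 °C. Resazurin added, fluorescence read 24 h later (ex 550/em 590 nm) as % viability reduction vs control. Suramin reference; duplicate experiments, mean ± S.E.M.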

[3] = target: T1, Class 1 phosphodiesterase PDEB1 (Trypanosoma brucei, UniProt Q8WQX9); assay: Inhibition of Trypanosoma brucei PDEB1 catalytic domain (565 to 918 residues) expressed in Escherichia coli BL21 incubated for 20 mins using cAMP as substrate by PDELight HTS cAMP phosphodiesterase Kit based luminometry
T1 sequence (Q8WQX9 whole entry): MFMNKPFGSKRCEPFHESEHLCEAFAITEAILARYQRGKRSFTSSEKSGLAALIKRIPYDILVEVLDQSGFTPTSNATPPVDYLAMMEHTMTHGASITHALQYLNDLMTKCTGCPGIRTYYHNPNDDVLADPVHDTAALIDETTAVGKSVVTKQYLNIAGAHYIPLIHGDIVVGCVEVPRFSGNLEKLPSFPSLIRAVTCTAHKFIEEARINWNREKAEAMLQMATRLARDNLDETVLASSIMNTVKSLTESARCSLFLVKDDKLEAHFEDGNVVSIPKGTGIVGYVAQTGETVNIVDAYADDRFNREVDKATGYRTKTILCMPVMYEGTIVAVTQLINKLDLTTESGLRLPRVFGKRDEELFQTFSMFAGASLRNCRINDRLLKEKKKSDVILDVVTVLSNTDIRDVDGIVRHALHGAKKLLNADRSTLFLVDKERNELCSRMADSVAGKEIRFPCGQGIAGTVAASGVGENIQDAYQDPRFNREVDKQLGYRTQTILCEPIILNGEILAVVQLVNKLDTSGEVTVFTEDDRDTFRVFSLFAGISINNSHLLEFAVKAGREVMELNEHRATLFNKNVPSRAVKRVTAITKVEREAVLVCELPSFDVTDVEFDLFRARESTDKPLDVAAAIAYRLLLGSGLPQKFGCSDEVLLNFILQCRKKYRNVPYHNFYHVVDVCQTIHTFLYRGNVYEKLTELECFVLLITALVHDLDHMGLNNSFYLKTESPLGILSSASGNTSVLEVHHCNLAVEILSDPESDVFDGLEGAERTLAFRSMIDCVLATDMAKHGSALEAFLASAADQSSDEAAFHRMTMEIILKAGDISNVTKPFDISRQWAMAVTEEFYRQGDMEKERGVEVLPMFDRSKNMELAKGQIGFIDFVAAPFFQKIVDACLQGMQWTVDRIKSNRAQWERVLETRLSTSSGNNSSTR

[4] = target: 3',5'-cyclic-AMP phosphodiesterase 4B (Homo sapiens, UniProt Q07343); assay: Inhibition of human PDE4B catalytic domain incubated for 20 mins using cAMP as substrate by PDELight HTS cAMP phosphodiesterase Kit based luminometry
[5] = Cytotoxicity against human MRC5 SV2 cells assessed as reduction in cell viability at 64 uM measured after 72 hrs by resazurin dye based fluorimetric analysis
Trypanosoma brucei [6] = assay: Antitrypanosomal activity against bloodstream of Trypanosoma brucei trypanosomes assessed as increase in intracellular cAMP level at 3.2 uM measured per 5x10^6 cells after 4 hrs by direct cAMP enzyme immunoassay kit based ELISA (reference value: 6.66 pmol); format: functional
Trypanosoma brucei [7] = assay: Antitrypanosomal activity against bloodstream of Trypanosoma brucei trypanosomes assessed as increase in intracellular cAMP level at 8 uM measured per 5x10^6 cells after 4 hrs by direct cAMP enzyme immunoassay kit based ELISA (reference value: 6.66 pmol); format: functional

Chain of 3',5'-cyclic-AMP phosphodiesterase 4B (Q07343 whole entry, the tested form may be a part): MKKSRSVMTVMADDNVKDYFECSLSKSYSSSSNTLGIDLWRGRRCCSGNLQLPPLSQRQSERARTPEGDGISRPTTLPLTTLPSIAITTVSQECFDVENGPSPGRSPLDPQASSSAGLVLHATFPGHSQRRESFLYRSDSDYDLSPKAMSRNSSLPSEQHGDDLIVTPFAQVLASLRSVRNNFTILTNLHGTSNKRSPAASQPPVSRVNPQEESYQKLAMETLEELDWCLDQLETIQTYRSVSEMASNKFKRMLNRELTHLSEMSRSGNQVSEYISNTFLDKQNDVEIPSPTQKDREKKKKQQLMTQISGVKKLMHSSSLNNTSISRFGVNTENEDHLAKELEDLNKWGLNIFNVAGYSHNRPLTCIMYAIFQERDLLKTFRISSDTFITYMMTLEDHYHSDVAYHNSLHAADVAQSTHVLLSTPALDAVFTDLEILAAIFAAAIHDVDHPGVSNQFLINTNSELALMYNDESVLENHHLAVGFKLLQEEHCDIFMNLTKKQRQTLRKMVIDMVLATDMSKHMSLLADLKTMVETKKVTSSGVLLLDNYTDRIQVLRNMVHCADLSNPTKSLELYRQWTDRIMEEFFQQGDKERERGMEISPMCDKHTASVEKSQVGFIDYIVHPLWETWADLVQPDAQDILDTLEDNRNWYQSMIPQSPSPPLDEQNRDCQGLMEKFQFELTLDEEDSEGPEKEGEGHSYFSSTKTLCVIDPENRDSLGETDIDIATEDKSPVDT

`COc1ccc(C2=NN(C(C)C)C(=O)[C@@H]3CC=CC[C@H]23)cc1-c1ccc(C(=O)NCC(N)=O)cc1` showed a CC50 at 72 h [1] of 31.6 µM and an IC50 (Trypanosoma brucei [2]; read-out: pIC50 (converted)) of 6.31 µM.

With `COc1ccc(C2=NN(C3CCCCCC3)C(=O)[C@@H]3CC=CC[C@H]23)cc1-c1ccc(C(=O)NCC(N)=O)cc1` the CC50 at 72 h [1] was 39.8 µM and the IC50 (Trypanosoma brucei [2]; read-out: pIC50 (converted)) was 5.01 µM.

`COc1ccc(C2=NN(C3CCCCCC3)C(=O)[C@@H]3CC=CC[C@H]23)cc1-c1ccc2c(c1)CNC2=O` gave a Ki [3] of 1.58 µM.

With `COc1ccc(C2=NN(C(C)C)C(=O)[C@@H]3CC=CC[C@H]23)cc1N1CC(C(N)=O)C1` the Ki [3] was greater than 10 µM.

For `COc1ccc(C2=NN(C3CCCCCC3)C(=O)[C@@H]3CC=CC[C@H]23)cc1-c1ccc(C(=O)NCC(N)=O)c(F)c1`, the Ki [3] was 0.794 µM.

`COCCN1Cc2cc(-c3cc(C4=NN(C5CCCCCC5)C(=O)[C@@H]5CC=CC[C@H]45)ccc3OC)ccc2C1=O` (relative stereo) showed a Ki [3] of 1.26 µM.

For `COc1ccc(C2=NN(C3CCCCCC3)C(=O)[C@@H]3CC=CC[C@H]23)cc1C#Cc1cnco1` (relative stereo), the Ki [3] was greater than 10 µM.

`C#Cc1cc(C2=NN(C3CCCCCC3)C(=O)[C@@H]3CC=CC[C@H]23)ccc1OC` (relative stereo) gave a Ki [3] of 3.98 µM.

`CCCCNC(=O)c1ccc(-c2cc(C3=NN(C(C)C)C(=O)[C@@H]4CC=CC[C@H]34)ccc2OC)s1` (relative stereo) showed a Ki [3] greater than 10 µM.

In the case of `COc1ccc(C2=NN(C(C)C)C(=O)[C@@H]3CC=CC[C@H]23)cc1-c1ccc(C(=O)NCc2ccco2)s1` (relative stereo), the Ki [3] is reported as greater than 10 µM.

For `COc1ccc(C2=NN(C3CCCCCC3)C(=O)[C@@H]3CC=CC[C@H]23)cc1C#CC(=O)NCc1ccco1` (relative stereo), the Ki [4] was 0.398 µM, the Activity [5] was “Non-Toxic” and the CC50 at 72 h [1] was 50.1 µM. It also gave a Ki [3] of 0.501 µM, an IC50 (Trypanosoma brucei [2]; read-out: IC50) of 0.6 µM and an IC50 (Trypanosoma brucei [2]; read-out: pIC50 (converted)) of 0.631 µM.

In the case of `COc1ccc(C2=NN(C3CCCCCC3)C(=O)[C@@H]3CC=CC[C@H]23)cc1C#CC(N)=O` (relative stereo), the Activity (Trypanosoma brucei [6]) is reported as 19.8 pmol, the CC50 at 72 h [1] is reported as 10 µM and the Activity (Trypanosoma brucei [7]) is reported as 311 pmol. It also gave an IC50 (Trypanosoma brucei [2]; read-out: pIC50 (converted)) of 1 µM.

For `COc1ccc(C2=NN(C3CCCCCC3)C(=O)[C@@H]3CC=CC[C@H]23)cc1C#CC(=O)N1CCOCC1` (relative stereo), the Ki [3] was 1 µM.

In the case of `COc1ccc(C2=NN(C3CCCCCC3)C(=O)[C@@H]3CC=CC[C@H]23)cc1-c1ccc(C(=O)NCC(N)=O)cc1C` (relative stereo), the Ki [3] is reported as greater than 10 µM.

`COc1ccc(C2=NN(C3CCCCCC3)C(=O)[C@@H]3CC=CC[C@H]23)cc1C#CC(=O)NCC(N)=O` (relative stereo) showed a CC50 at 72 h [1] of 3.98 µM, a Ki [3] of 0.631 µM and an IC50 (Trypanosoma brucei [2]; read-out: pIC50 (converted)) of 3.98 µM.

`COc1ccc(C2=NN(C(C)C)C(=O)[C@@H]3CC=CC[C@H]23)cc1-c1ccc(C(N)=O)s1` (relative stereo) showed a Ki [3] of 10 µM.

With `CCCCNC(=O)C#Cc1cc(C2=NN(C3CCCCCC3)C(=O)[C@@H]3CC=CC[C@H]23)ccc1OC` (relative stereo) the Ki [4] was 0.631 µM, the Activity [5] was “Non-Toxic” and the CC50 at 72 h [1] was greater than 63.1 µM. For the same compound, the Ki [3] was 0.398 µM, the IC50 (Trypanosoma brucei [2]; read-out: IC50) was 0.6 µM and the IC50 (Trypanosoma brucei [2]; read-out: pIC50 (converted)) was 0.631 µM.

In the case of `COCCNC(=O)C#Cc1cc(C2=NN(C3CCCCCC3)C(=O)[C@@H]3CC=CC[C@H]23)ccc1OC` (relative stereo), the Ki [4] is reported as 1.58 µM, the CC50 at 72 h [1] is reported as greater than 63.1 µM and the Ki [3] is reported as 0.794 µM. The IC50 (Trypanosoma brucei [2]; read-out: pIC50 (converted)) was greater than 63.1 µM.

`COCCNC(=O)c1ccc(-c2cc(C3=NN(C(C)C)C(=O)[C@@H]4CC=CC[C@H]34)ccc2OC)s1` (relative stereo) showed a Ki [3] greater than 10 µM.

For `CCCCNC(=O)C1CN(c2cc(C3=NN(C(C)C)C(=O)[C@@H]4CC=CC[C@H]34)ccc2OC)C1` (relative stereo), the Ki [3] was greater than 10 µM.

Work on `COc1ccc(C2=NN(C(C)C)C(=O)[C@@H]3CC=CC[C@H]23)cc1-c1ccc(C(=O)NCC(N)=O)s1` (relative stereo) yielded a Ki [3] greater than 10 µM.

In the case of `COc1cc(-c2cc(C3=NN(C4CCCCCC4)C(=O)[C@@H]4CC=CC[C@H]34)ccc2OC)ccc1C(=O)NCC(N)=O` (relative stereo), the Ki [3] is reported as 6.31 µM.

`COc1ccc(C2=NN(C(C)C)C(=O)[C@@H]3CC=CC[C@H]23)cc1N1CC(C(=O)NCC(N)=O)C1` (relative stereo) showed a Ki [3] greater than 10 µM.

With `COc1ccc(C2=NN(C3CCCCCC3)C(=O)[C@@H]3CC=CC[C@H]23)cc1-c1ccc2c(c1)CN(CC(N)=O)C2=O` (relative stereo) the Ki [3] was 1.26 µM.

Compound `COc1ccc(C2=NN(C3CCCCCC3)C(=O)[C@@H]3CC=CC[C@H]23)cc1-c1ccc(C(=O)NCC(N)=O)cc1F` (relative stereo) has a Ki [3] of 2 µM.

With `COc1cc(C(=O)NCC(N)=O)ccc1-c1cc(C2=NN(C3CCCCCC3)C(=O)[C@@H]3CC=CC[C@H]23)ccc1OC` (relative stereo) the Ki [3] was 7.94 µM.

`COc1ccc(C2=NN(C(C)C)C(=O)[C@@H]3CC=CC[C@H]23)cc1N1CC(C(=O)NCc2ccco2)C1` (relative stereo) showed a Ki [3] greater than 10 µM.

`COc1ccc(C2=NN(C3CCCCCC3)C(=O)[C@@H]3CC=CC[C@H]23)cc1-c1ccc(C(=O)NCC(N)=O)c(C)c1` (relative stereo) showed a Ki [3] of 2 µM.

— ChEMBL document CHEMBL4346747, “Alkynamide phthalazinones as a new class of TbrPDEB1 inhibitors” (Bioorg Med Chem, 2019)
